Results on two compounds are retold here after ChEMBL document CHEMBL1126061, “Cyclic RGD peptide analogues as antiplatelet antithrombotics” (J Med Chem, 1992).

What all share (type): protein-complex assay
The target in assay [1] is T1, Integrin alpha-IIb/beta-3 (Homo sapiens, UniProt P05106+P08514). As to the kind of experiment: Inhibition of Fibrinogen receptor. In short, it runs like this:
(§1)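 Solid-phase ELISA: human fibrinogen (10 µg/mL) coated, BSA-blocked; samples plus purified human platelet GPIIbIIIa (40 µg/mL) incubated 1 h at room temperature. Bound receptor detected with anti-GPIIbIIIa antibody AP3 (1 µg/mL, 1 h), then goat anti-mouse HRP (1 h); OPD/H2O2 at pH 5, stopped with H2SO4, absorbance 492-405 nm. IC50 from four-parameter fit; n ≥ 3.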

In assay [2] the target is T1, Integrin alpha-IIb/beta-3. As to the kind of experiment: The compound was tested for the inhibition of fibrinogen receptor. An outline of the steps: as §1
Assay [3] concerns the target T1, Integrin alpha-IIb/beta-3. As to the kind of experiment: Inhibition of Fibrinogen binding to Fibrinogen receptor. In short, it runs like this: as §1

*1 amine or outer side, *2 acyl side, *3 side chain or, on linkers, in order; H or OH if unused. Where a SMILES comes first, the peptide text is derived from it. Bridges are numbered along the chain shown (N, C = ends). [ ]: non-standard residue; d: D form. Cys(O)(CH2CO) = O=C([C@H](C[S+]([O-])CC(=O)[*:3])N[*:1])[*:2]

T1 sequence (P05106 27-788 limits assumed): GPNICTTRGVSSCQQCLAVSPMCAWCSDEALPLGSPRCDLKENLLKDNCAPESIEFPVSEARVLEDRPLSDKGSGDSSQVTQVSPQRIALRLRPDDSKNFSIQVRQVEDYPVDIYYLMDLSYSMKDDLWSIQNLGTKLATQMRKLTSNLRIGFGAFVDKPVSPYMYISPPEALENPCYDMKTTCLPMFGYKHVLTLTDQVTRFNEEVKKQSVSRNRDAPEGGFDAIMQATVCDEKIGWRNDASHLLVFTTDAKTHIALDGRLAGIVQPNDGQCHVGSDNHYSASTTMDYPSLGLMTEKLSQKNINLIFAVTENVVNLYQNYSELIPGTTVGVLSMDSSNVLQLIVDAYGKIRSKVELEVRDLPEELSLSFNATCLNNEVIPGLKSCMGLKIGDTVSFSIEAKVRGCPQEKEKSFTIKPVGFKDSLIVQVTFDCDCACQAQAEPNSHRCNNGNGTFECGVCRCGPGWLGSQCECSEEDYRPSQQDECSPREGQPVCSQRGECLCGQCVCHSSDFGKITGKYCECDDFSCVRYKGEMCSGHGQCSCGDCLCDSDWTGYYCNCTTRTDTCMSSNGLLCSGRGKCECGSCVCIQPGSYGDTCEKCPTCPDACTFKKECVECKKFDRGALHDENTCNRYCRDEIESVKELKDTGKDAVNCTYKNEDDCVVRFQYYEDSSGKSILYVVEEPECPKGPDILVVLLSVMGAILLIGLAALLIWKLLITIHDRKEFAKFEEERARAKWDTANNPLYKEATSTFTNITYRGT
T1 sequence (P08514 32-887 limits assumed): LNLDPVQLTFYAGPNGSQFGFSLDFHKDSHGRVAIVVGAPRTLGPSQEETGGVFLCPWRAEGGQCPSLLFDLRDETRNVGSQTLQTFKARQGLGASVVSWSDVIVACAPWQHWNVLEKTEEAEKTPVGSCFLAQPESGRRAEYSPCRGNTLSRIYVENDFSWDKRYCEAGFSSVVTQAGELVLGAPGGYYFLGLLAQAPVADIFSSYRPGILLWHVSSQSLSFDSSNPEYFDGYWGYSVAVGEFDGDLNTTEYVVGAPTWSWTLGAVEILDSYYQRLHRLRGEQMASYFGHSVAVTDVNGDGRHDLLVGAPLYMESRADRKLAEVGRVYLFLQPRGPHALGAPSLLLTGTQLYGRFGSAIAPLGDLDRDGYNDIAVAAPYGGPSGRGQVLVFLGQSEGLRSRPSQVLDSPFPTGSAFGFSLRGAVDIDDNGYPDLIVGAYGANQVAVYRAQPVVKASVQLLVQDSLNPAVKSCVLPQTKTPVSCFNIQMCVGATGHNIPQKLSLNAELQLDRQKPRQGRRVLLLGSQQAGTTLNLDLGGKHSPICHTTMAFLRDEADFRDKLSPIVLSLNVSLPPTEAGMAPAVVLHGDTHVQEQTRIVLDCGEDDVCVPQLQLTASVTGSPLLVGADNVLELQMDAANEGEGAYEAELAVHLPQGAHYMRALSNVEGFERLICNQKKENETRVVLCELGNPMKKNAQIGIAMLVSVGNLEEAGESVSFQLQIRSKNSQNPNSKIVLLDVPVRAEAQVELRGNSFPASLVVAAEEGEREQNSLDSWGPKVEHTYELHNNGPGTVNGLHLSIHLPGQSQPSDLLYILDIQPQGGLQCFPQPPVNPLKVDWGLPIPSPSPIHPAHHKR
T1 sequence (P08514 891-1039 limits assumed): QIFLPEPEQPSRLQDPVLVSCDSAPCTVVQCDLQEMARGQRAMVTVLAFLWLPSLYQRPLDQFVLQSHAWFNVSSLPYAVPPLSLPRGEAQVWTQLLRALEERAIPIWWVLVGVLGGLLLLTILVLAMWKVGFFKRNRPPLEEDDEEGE

As usually defined, the IC50 is the concentration needed to halve the response being measured. Low values mean greater potency in that assay, high ones weaker potency in that assay. In turn, `N=C(N)NCCC[C@H](N)C(=O)NCC(=O)N[C@@H](CC(=O)O)C(=O)N[C@@H](Cc1ccccc1)C(=O)O` (H-RGDF-OH) yielded an IC50 in assay [1] of 31 nM. As to `CC(C)[C@@H]1NC(=O)C[S+]([O-])C[C@@H](C(=O)O)NC(=O)[C@H](CC(=O)O)NC(=O)CNC(=O)[C@H](CCCNC(=N)N)NC1=O` (stereo partly drawn) (VRGD[Cys(O)(CH2CO)]-OH; lactam N-5), the IC50 stood at 2.9 nM in assay [2] and 4.5 nM in assay [3].
